Converted amounts (≈) assume the structure as drawn.
Key:
[1] = Oral bioavailability in Beagle dog at 1 mg/kg, po; type: ADME, organism-based, Canis lupus familiaris; settings: in vivo
Outline: (§1)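 Pharmacokinetics after one oral dose in male Sprague-Dawley rats (1 mg/kg, or 2 mg dose), beagle dogs and cynomolgus monkeys (1 mg/kg). Bioavailability, half-life, clearance and volume of distribution reported as mean ± variation.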

[2] = Solubility in 5% dextrose in water; type: physicochemical
Outline: (§2)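 Solubility of each compound measured in sterile water for injection, 0.9% saline, 5% dextrose in water, ethanol and octanol; values in mg/mL from duplicate determinations per solvent, individual values varying <5%.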

[3] = Solubility in 0.9% saline; type: physicochemical; outline: as §2
[4] = Oral bioavailability in Sprague-Dawley rat at 1 mg/kg, po; type: ADME, organism-based; settings: in vivo; outline: as §1
Adenosine receptor A2a [5] = biological target: Adenosine receptor A2a (Rattus norvegicus, UniProt P30543); assay: Displacement of [3H]ZM-241385 from rat brain striatum adenosine A2A receptor
Outline: (§3)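 Crude membranes (10-20 µg protein) from rat brain cortex (A1, 2 nM 3H-CPX) or striatum (A2A, 0.5-1.2 nM 3H-ZM241385) incubated 90 min at room temperature in 50 mM Tris-HCl pH 7.4 with 2 U/mL adenosine deaminase. Stopped with ice-cold buffer, then vacuum filtration and scintillation counting. Ki from concentration-response displacement.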

Canis familiaris = assay: Volume of distribution in Beagle dog at 1 mg/kg, po; type: ADME, organism-based, Canis lupus familiaris; set-up: dose 1 mg/kg, route oral; settings: in vivo; outline: as §1
Rattus norvegicus [6] = species: Rattus norvegicus; assay: Reversal of CPA inhibition of isoproterenol-stimulated rat atria; type: functional, organism-based; settings: Cardiac atrium
Outline: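 Isolated rat atria in Krebs buffer at 37 °C gassed with 95% O2/5% CO2, pH 7.4, stimulated with 30 nM isoproterenol. EC50 taken at 50% restoration, 5 atria per dose group.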

Rattus norvegicus [7] = assay: Natriuretic effect in orally dosed rat; type: ADME, organism-based; settings: po
Outline: (§4)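 Male Sprague-Dawley rats in metabolic cages dosed by gavage in 0.5% CMC suspension, 0.001-3 mg/kg (n=3-5 per group; vehicle n=3). Urine collected 4 h, volume measured gravimetrically, Na and K by flame photometry. Urine flow and UNaV expressed per hour, averaged over 4 h.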

[8] = Clearance in Beagle dog at 1 mg/kg, po; type: ADME, organism-based, Canis lupus familiaris; set-up: dose 1 mg/kg, route oral; settings: in vivo; outline: as §1
Adenosine receptor A2b = biological target: T1, Adenosine receptor A2b (Homo sapiens, UniProt P29275); assay: Displacement of [125I]3-(4-aminobenzyl)-8-phenyloxyacetate-1-propyl-xanthine from human adenosine A2B receptor expressed in HEK cells; type: cell-based, HEK293
T1 sequence (P29275 whole entry): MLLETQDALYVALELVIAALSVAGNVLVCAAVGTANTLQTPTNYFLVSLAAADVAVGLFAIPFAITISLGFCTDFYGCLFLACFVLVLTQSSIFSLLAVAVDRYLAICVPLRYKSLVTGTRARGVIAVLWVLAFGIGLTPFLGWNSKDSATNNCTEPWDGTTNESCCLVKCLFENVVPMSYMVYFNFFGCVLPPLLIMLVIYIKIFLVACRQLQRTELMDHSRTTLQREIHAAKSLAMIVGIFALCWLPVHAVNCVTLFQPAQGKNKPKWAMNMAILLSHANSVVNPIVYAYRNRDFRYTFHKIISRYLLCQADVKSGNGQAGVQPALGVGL
Outline: (§5)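 Membranes from stably transfected CHO-K1 (hA1) or HEK (hA2A, hA2B, hA3) cells, 2 h at room temperature in 50 mM HEPES pH 7.4, 1 mM EDTA, 5 mM MgCl2, 1 U/mL adenosine deaminase. 5% DMSO final except hA3. Full curves 10^-11–10^-5 M, seven concentrations, four determinations each. Filtration, γ-counting, Ki derived.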

Adenosine receptor A2a [9] = biological target: Adenosine receptor A2a (Homo sapiens, UniProt P29274); assay: Displacement of [125I]ZM-241385 from human adenosine A2A receptor expressed in HEK cells; type: cell-based, HEK293; outline: as §5
Adenosine receptor A3 = biological target: T2, Adenosine receptor A3 (Homo sapiens, UniProt P0DMS8); assay: Displacement of [125I]ABA from human adenosine A3 receptor expressed in HEK cells; type: cell-based, HEK293
T2 sequence (P0DMS8 whole entry): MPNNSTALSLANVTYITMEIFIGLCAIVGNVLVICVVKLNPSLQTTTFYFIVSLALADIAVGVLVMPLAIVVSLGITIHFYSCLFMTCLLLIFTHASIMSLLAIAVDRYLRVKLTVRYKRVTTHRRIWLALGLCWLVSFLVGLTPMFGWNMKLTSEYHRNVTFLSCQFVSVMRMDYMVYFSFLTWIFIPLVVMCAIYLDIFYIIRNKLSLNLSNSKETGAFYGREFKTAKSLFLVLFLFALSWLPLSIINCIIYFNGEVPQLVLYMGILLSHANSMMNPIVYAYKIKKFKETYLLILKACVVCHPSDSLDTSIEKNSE
Outline: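 Membranes from stably transfected CHO-K1 (hA1) or HEK (hA2A, hA2B, hA3) cells, 2 h at room temperature in 50 mM HEPES pH 7.4, 1 mM EDTA, 5 mM MgCl2, 1 U/mL adenosine deaminase. 5% DMSO final except hA3. Radioligands: 0.3 nM (hA1) or 0.6 nM (hA3) 125I-ABA, 0.7 nM 125I-ZM241385, 0.5 nM A2B ligand. Full curves 10^-11–10^-5 M, seven concentrations, four determinations each. Filtration, γ-counting, Ki derived.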

[10] = Clearance in Sprague-Dawley rat at 1 mg/kg, po; type: ADME, organism-based; set-up: dose 1 mg/kg, route oral; settings: in vivo; outline: as §1
[11] = Oral bioavailability in cynomolgus monkey at 1 mg/kg, po; type: ADME, organism-based, Macaca fascicularis; settings: in vivo; outline: as §1
[12] = Half life in Beagle dog at 1 mg/kg, po; type: ADME, organism-based, Canis lupus familiaris; set-up: dose 1 mg/kg, route oral; settings: in vivo; outline: as §1
[13] = Clearance in cynomolgus monkey at 1 mg/kg, po; type: ADME, organism-based, Macaca fascicularis; set-up: dose 1 mg/kg, route oral; settings: in vivo; outline: as §1
[14] = Aqueous solubility of the compound; type: physicochemical; settings: water; outline: as §2
Cynomolgus monkey = assay: Volume of distribution in cynomolgus monkey at 1 mg/kg, po; type: ADME, organism-based, Macaca fascicularis; set-up: dose 1 mg/kg, route oral; settings: in vivo; outline: as §1
[15] = Half life in Sprague-Dawley rat at 1 mg/kg, po; type: ADME, organism-based; set-up: dose 1 mg/kg, route oral; settings: in vivo; outline: as §1
Rattus norvegicus [16] = assay: Volume of distribution in Sprague-Dawley rat at 1 mg/kg, po; type: ADME, organism-based; set-up: dose 1 mg/kg, route oral; settings: in vivo; outline: as §1
[17] = Half life in cynomolgus monkey at 1 mg/kg, po; type: ADME, organism-based, Macaca fascicularis; set-up: dose 1 mg/kg, route oral; settings: in vivo; outline: as §1
Adenosine receptor A1 [18] = biological target: T3, Adenosine receptor A1 (Rattus norvegicus, UniProt P25099); assay: Displacement of [3H]CPX from rat brain cortex adenosine A1 receptor; outline: as §3
T3 sequence (P25099 whole entry): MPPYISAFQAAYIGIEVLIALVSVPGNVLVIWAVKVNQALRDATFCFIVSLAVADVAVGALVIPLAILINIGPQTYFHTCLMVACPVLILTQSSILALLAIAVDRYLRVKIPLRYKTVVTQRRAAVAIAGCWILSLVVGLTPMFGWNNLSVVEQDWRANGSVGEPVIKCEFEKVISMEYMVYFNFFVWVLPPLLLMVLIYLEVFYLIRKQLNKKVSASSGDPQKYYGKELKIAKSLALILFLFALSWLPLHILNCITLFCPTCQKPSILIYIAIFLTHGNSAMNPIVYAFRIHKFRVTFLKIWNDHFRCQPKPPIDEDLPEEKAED

Rattus norvegicus [19] = assay: Diuretic effect in orally dosed rat; type: ADME, organism-based; settings: Urine, po; outline: as §4
[20] = Solubility in octanol; type: physicochemical; outline: as §2
[21] = Solubility in ethanol; type: physicochemical; outline: as §2
Adenosine receptor A1 [22] = biological target: T4, Adenosine receptor A1 (Homo sapiens, UniProt P30542); assay: Displacement of [125I]ABA from human adenosine A1 receptor expressed in CHOK1 cells; type: cell-based, CHO-K1; outline: as §5
T4 sequence (P30542 whole entry): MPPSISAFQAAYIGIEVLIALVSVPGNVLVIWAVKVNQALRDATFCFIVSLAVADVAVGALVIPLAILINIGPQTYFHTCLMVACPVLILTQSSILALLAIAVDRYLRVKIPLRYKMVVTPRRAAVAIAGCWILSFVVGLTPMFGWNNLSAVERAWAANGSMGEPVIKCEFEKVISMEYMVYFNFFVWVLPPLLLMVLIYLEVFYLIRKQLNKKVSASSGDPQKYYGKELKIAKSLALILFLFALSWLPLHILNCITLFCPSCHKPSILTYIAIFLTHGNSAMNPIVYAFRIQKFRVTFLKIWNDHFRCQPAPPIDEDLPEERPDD

[23] = biological target: T5, Adenosine receptor A3 (Homo sapiens) (UniProt P0DMS8); assay: Displacement of [125I]ABA from human adenosine A3 receptor expressed in HEK cells relative to control; type: cell-based; set-up: concentration or dose not given beside the values; settings: HEK293
T5 sequence (whole entry): T2 sequence (P0DMS8 whole entry)
Outline: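 Single-point screen at 1 µM antagonist, run in duplicate, on transfected-cell membranes: CHO-K1 (hA1), HEK (hA2A, hA2B, hA3). 2 h at room temperature in 50 mM HEPES pH 7.4, 1 mM EDTA, 5 mM MgCl2, 1 U/mL adenosine deaminase; 5% DMSO except hA3. Nonspecific binding with 50 µM XAC, or 10 µM BW-1433 for hA3. Result is % radioligand bound relative to control.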

[24] = biological target: Adenosine receptor A2a (Rattus norvegicus) (UniProt P30543); assay: Displacement of [3H]ZM241385 from rat brain striatum adenosine A2A receptor relative to control
Adenosine receptor A2a (Rattus norvegicus), sequence (P30543 whole entry): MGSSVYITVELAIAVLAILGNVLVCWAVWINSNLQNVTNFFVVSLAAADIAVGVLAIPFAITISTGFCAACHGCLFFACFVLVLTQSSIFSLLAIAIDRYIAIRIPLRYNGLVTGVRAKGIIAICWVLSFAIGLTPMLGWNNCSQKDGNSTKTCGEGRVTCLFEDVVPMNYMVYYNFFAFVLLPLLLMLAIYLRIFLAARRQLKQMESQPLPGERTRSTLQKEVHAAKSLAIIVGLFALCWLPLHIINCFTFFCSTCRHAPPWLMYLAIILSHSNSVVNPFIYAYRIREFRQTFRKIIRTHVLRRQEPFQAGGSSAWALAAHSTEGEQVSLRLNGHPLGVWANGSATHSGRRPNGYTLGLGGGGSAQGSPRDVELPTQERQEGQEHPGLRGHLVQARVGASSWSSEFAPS

Adenosine receptor A2a (Rattus norvegicus, UniProt P30543), sequence (P30543 whole entry): as above
Adenosine receptor A2a (Homo sapiens, UniProt P29274), sequence (P29274 whole entry): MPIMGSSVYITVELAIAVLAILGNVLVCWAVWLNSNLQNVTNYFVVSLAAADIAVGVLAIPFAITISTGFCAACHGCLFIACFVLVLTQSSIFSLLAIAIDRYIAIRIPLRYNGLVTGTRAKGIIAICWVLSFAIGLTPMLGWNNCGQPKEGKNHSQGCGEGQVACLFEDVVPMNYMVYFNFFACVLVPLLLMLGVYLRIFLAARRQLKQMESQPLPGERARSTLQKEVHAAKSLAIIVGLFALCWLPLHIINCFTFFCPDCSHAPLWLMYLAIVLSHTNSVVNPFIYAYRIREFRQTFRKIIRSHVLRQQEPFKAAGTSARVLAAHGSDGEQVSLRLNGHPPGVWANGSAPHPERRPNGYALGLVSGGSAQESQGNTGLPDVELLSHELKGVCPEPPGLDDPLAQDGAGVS

Structure (SMILES) | solubility [2] [µg/mL] | solubility [3] [µg/mL] | bioavailability [4] [%] | Ki (Adenosine receptor A2a [5]) [nM] | Ki (Adenosine receptor A2b) [nM] | Ki (Adenosine receptor A3) [nM] | CL/F [10] [mL/min/kg] | solubility [14] [µg/mL] | half-life [15] [h] | Ki (Adenosine receptor A1 [18]) [nM] | Ki (Adenosine receptor A1 [22]) [nM] | other results
CCCn1c(=O)c2[nH]c([C@]34CC[C@](CCC(=O)O)(CC3)CC4)nc2n(CCC)c1=O | 12400 (≈ 29.8 mM) | 25400 (≈ 61 mM) | 99 | 2440 | 90 | > 10000 | 1.56 | 24400 (≈ 58.6 mM) | 3.14 | 1.3 | – | bioavailability [1]: 78%; Vdss (Canis familiaris): 2.64 L/kg; EC50 (Rattus norvegicus [6]): 16.1 nM; Kb (Rattus norvegicus [6]; read-out: pA2 (converted)): 0.158 nM; ED50 (Rattus norvegicus [7]): 0.015 mg/kg; CL/F [8]: 11.8 mL/min/kg; Ki (Adenosine receptor A2a [9]): 6410 nM; bioavailability [11]: 94%; half-life [12]: 6.4 h; CL/F [13]: 5.82 mL/min/kg; Vdss (Cynomolgus monkey): 4.25 L/kg; Vdss (Rattus norvegicus [16]): 0.32 L/kg; half-life [17]: 11.1 h; ED50 (Rattus norvegicus [19]): 0.015 mg/kg
CCCn1c(=O)c2[nH]c([C@H]3CC4C[C@@H]3[C@H]3O[C@@H]43)nc2n(CCC)c1=O | 250 (≈ 0.726 mM) | 430 (≈ 1.25 mM) | – | 1250 | – | 4810 | – | 460 (≈ 1.34 mM) | – | 0.7 | 12 | solubility [20]: 4600 µg/mL (≈ 13.4 mM); solubility [21]: 85300 µg/mL (≈ 248 mM)
CCCn1c(=O)c2nc([C@]34CC[C@](CCCC(=O)O)(CC3)CC4)[nH]c2n(CCC)c1=O | – | – | 48 | – | 127 | – | 7.1 | 500 (≈ 1.16 mM) | 2.04 | 4 | 29 | Activity [23]: 26%; Activity [24]: 50%

Source: ChEMBL document CHEMBL1137359, “Potent and orally bioavailable 8-bicyclo[2.2.2]octylxanthines as adenosine A1 receptor antagonists” (J Med Chem, 2006)
